From ChEMBL document CHEMBL1255350, “Plasma and cerebrospinal fluid pharmacokinetics of moxifloxacin in a patient with tuberculous meningitis” (Antimicrob Agents Chemother, 2008)
Converted amounts (≈) assume the structure as drawn.

Assays:
[1] = system: Homo sapiens; test: Cardiotoxicity in patient with intracerebral and leptomeningeal tuberculosis assessed as QT prolongation at 800 […], po […]; assay type: toxicity, organism-based; set-up: route oral; settings: in vivo
[2] = AUC (0 to 24 hrs) in CSF of patient with intracerebral and leptomeningeal tuberculosis at 800 […], po QD measured on day 3; assay type: ADME, organism-based, Cerebrospinal fluid; set-up: time < 24 hr, route oral; settings: human
Method in brief: (§1)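 Single patient on steady-state oral moxifloxacin, 400 or 800 mg once daily, sampled on day 3 of each dose. CSF was taken from an external lumbar drain and blood from a peripheral IV catheter into heparin tubes, predose and at 2, 4, 8, 12 and 24 h. Plasma was separated at 1,500 × g for 10 min at room temperature and stored at −20°C.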

[3] = system: Homo sapiens; test: Hepatotoxicity in patient with intracerebral and leptomeningeal tuberculosis at 800 […], po QD measured on day 3; assay type: toxicity, organism-based; set-up: route oral; settings: in vivo
Method in brief: (§2)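 Safety was monitored during oral once-daily treatment at 400 and then 800 mg. QTc was tracked by ECG, and blood samples were taken for renal and liver function tests.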

[4] = AUC (0 to 24 hrs) in plasma of patient with intracerebral and leptomeningeal tuberculosis at 800 […], po QD measured on day 3; assay type: ADME, organism-based; set-up: time < 24 hr, route oral; settings: human
[5] = system: Homo sapiens; test: Cardiotoxicity in patient with intracerebral and leptomeningeal tuberculosis assessed as QT prolongation at 400 […], po […]; assay type: toxicity, organism-based; set-up: route oral; settings: in vivo
[6] = fAUC (0 to 24 hrs) in plasma of patient with intracerebral and leptomeningeal tuberculosis at 400 […], po QD measured on day 3; assay type: ADME, organism-based; set-up: route oral; settings: human, in vivo
[7] = Cmax in plasma of patient with intracerebral and leptomeningeal tuberculosis at 800 […], po QD measured on day 3; assay type: ADME, organism-based; set-up: route oral; settings: human
Method in brief: (§3)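 Single patient with intracerebral and leptomeningeal TB without active meningitis. Oral dosing once daily at 400 mg, then 800 mg, each sampled at steady state on day 3. Blood and CSF were drawn through a peripheral intravenous catheter and an external lumbar drain into heparin tubes. Sampling was predose and at 2, 4, 8, 12 and 24 h. Plasma was spun 1,500 × g for 10 min at room temperature and stored at −20°C.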

[8] = system: Homo sapiens; test: Renal toxicity in patient with intracerebral and leptomeningeal tuberculosis at 400 […], po QD measured on day 3; assay type: organism-based; set-up: route oral; settings: in vivo; method in brief: as §2
[9] = system: Homo sapiens; test: Hepatotoxicity in patient with intracerebral and leptomeningeal tuberculosis at 400 […], po QD measured on day 3; assay type: toxicity, organism-based; set-up: route oral; settings: in vivo
[10] = Tmax in CSF of patient with intracerebral and leptomeningeal tuberculosis at 800 […], po QD measured on day 3; assay type: ADME, organism-based, Cerebrospinal fluid; set-up: route oral; settings: human
[11] = Tmax in plasma of patient with intracerebral and leptomeningeal tuberculosis at 800 […], po QD measured on day 3; assay type: ADME, organism-based; set-up: route oral; settings: human
[12] = Tmax in CSF of patient with intracerebral and leptomeningeal tuberculosis at 400 […], po QD measured on day 3; assay type: ADME, organism-based, Cerebrospinal fluid; set-up: route oral; settings: human
[13] = Cmax in CSF of patient with intracerebral and leptomeningeal tuberculosis at 800 […], po QD measured on day 3; assay type: ADME, organism-based, Cerebrospinal fluid; set-up: route oral; settings: human; method in brief: as §1
[14] = system: Mycobacterium tuberculosis; test: Antimicrobial activity against Mycobacterium tuberculosis; assay type: functional
Method in brief: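 MIC for the patient's isolate was determined by the Middlebrook 7H10 agar dilution method. It was used to calculate AUC0-24/MIC ratios.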

[15] = fAUC (0 to 24 hrs) in plasma of patient with intracerebral and leptomeningeal tuberculosis at 800 […], po QD measured on day 3; assay type: ADME, organism-based; set-up: route oral; settings: human, in vivo
[16] = Cmax in CSF of patient with intracerebral and leptomeningeal tuberculosis at 400 […], po QD measured on day 3; assay type: ADME, organism-based, Cerebrospinal fluid; set-up: route oral; settings: human
[17] = Tmax in plasma of patient with intracerebral and leptomeningeal tuberculosis at 400 […], po QD measured on day 3; assay type: ADME, organism-based; set-up: route oral; settings: human
[18] = Cmax in plasma of patient with intracerebral and leptomeningeal tuberculosis at 400 […], po QD measured on day 3; assay type: ADME, organism-based; set-up: route oral; settings: human
[19] = AUC (0 to 24 hrs) in plasma of patient with intracerebral and leptomeningeal tuberculosis at 400 […], po QD measured on day 3; assay type: ADME, organism-based; set-up: time < 24 hr, route oral; settings: human; method in brief: as §3
[20] = system: Homo sapiens; test: Renal toxicity in patient with intracerebral and leptomeningeal tuberculosis at 800 […], po QD measured on day 3; assay type: organism-based; set-up: route oral; settings: in vivo
[21] = fAUC (0 to 24 hrs) in CSF of patient with intracerebral and leptomeningeal tuberculosis at 400 […], po QD measured on day 3; assay type: ADME, organism-based, Cerebrospinal fluid; set-up: route oral; settings: human, in vivo
Method in brief: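 Same patient and sampling: oral 400 or 800 mg once daily at steady state, day 3 of each dose, predose to 24 h, with CSF from a lumbar drain and heparinized blood from an IV catheter. Free AUC0-24 was calculated assuming 40% protein binding.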

[22] = AUC (0 to 24 hrs) in CSF of patient with intracerebral and leptomeningeal tuberculosis at 400 […], po QD measured on day 3; assay type: ADME, organism-based, Cerebrospinal fluid; set-up: time < 24 hr, dose 400 mg/kg, route oral; settings: human
[23] = fAUC (0 to 24 hrs) in CSF of patient with intracerebral and leptomeningeal tuberculosis at 800 […], po QD measured on day 3; assay type: ADME, organism-based, Cerebrospinal fluid; set-up: dose 800 mg/kg, route oral; settings: human, in vivo

Which Activity [1] does the source give for COc1c(N2C[C@@H]3CCCN[C@@H]3C2)c(F)cc2c(=O)c(C(=O)O)cn(C3CC3)c12 [MOXIFLOXACIN] here?
Its Activity is “Non-toxic”.

What about the AUC at 24 h [2] of the same compound?
Its AUC at 24 h is 14300 ng·h/mL.

And the Activity [3]?
The Activity was “Non-toxic”.

And the AUC at 24 h [4]?
The AUC at 24 h was 19400 ng·h/mL.

What about the Activity [5] of the same compound?
Its Activity is “Non-toxic”.

And the fAUC [6]?
The fAUC was 5300 ng·h/mL.

And the Cmax [7]?
The Cmax was 2450 ng/mL.

And the Activity [8]?
Its Activity is “Non-toxic”.

What about the Activity [9] of the same compound?
The Activity was “Non-toxic”.

What about the Tmax [10] of the same compound?
Its Tmax is 4 h.

What about the Tmax [11] of the same compound?
Its Tmax is 2 h.

And the Tmax [12]?
The Tmax was 4 h.

And the Cmax [13]?
Its Cmax is 1420 ng/mL.

What about the MIC [14] of the same compound?
The MIC was 0.15 µg/mL (≈ 0.374 µM).

What about the fAUC [15] of the same compound?
The fAUC was 11600 ng·h/mL.

What about the Cmax [16] of the same compound?
Its Cmax is 616 ng/mL.

And the Tmax [17]?
The Tmax was 2 h.

What about the Cmax [18] of the same compound?
The Cmax was 1060 ng/mL.

What about the AUC at 24 h [19] of the same compound?
Its AUC at 24 h is 8900 ng·h/mL.

And the Activity [20]?
The Activity was “Non-toxic”.

And the fAUC [21]?
The fAUC was 8400 ng·h/mL.

What about the AUC at 24 h [22] of the same compound?
The AUC at 24 h was 8400 ng·h/mL.

What about the fAUC [23] of the same compound?
Its fAUC is 14300 ng·h/mL.
